From ChEMBL document CHEMBL1157805, “Virtual screening, selection and development of a benzindolone structural scaffold for inhibition of lumazine synthase” (Bioorg Med Chem, 2010)
Active and inactive are the calls of the source. The calls are words filed in the database; no cut-off is given here.

Tests used:
[1] = molecular target: 6,7-dimethyl-8-ribityllumazine synthase (Mycobacterium tuberculosis) (UniProt P9WHE9); test: Uncompetitive inhibition of Mycobacterium tuberculosis recombinant lumazine synthase
Method in brief: (§1)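 Recombinant M. tuberculosis lumazine synthase (2 μM) in 100 mM Tris-HCl pH 7.0, 100 mM NaCl, 5 mM DTT, 2% DMSO. Dihydroxybutanone phosphate was fixed at 100 μM, pyrimidinedione substrate varied 3–100 μM, and inhibitor 0–200 μM. Reactions were started with the pyrimidinedione substrate. Lumazine formation was read at 408 nm for 30 min at 27 °C. Velocity–substrate data were fitted by nonlinear regression to alternative inhibition models.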

[2] = tested on: Mycobacterium tuberculosis; test: Activity at Mycobacterium tuberculosis recombinant riboflavin synthase after 30 mins by fluorescence assay
Method in brief: (§2)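 Recombinant M. tuberculosis riboflavin synthase (1 μM) in 100 mM Tris-HCl pH 7.0, 100 mM NaCl, 5 mM DTT, 2% DMSO. 6,7-Dimethyl-8-ribityllumazine substrate was varied 3–60 μM and inhibitor 0–200 μM. Reactions were started with substrate. Riboflavin formation was monitored at 470 nm for 30 min at 27 °C. Velocity–substrate data for all inhibitor levels were fitted by nonlinear regression to alternative inhibition models.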

[3] = tested on: Mycobacterium tuberculosis; test: Uncompetitive inhibition of Mycobacterium tuberculosis recombinant riboflavin synthase; method in brief: as §2
[4] = molecular target: 6,7-dimethyl-8-ribityllumazine synthase (Mycobacterium tuberculosis) (UniProt P9WHE9); test: Mixed Inhibition of Mycobacterium tuberculosis recombinant lumazine synthase; method in brief: as §1

6,7-dimethyl-8-ribityllumazine synthase (Mycobacterium tuberculosis), sequence (P9WHE9 whole entry): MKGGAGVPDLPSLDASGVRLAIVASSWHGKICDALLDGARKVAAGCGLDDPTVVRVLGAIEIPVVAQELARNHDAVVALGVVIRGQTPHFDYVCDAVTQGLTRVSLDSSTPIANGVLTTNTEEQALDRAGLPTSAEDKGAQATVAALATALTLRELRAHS

| Compound | inhibition [1] | kcat [2] [s⁻¹] | inhibition [3] | inhibition [4] |
| --- | --- | --- | --- | --- |
| O=C1Nc2ccc(S(=O)(=O)NCCCCCOP(=O)(O)O)c3cccc1c23 | Active | 0.00933 | Active |  |
| CCOC(=O)C(=O)Nc1c(Cl)[nH]c(=O)[nH]c1=O |  | 0.00567 | Active | Active |
| O=C1Nc2ccc(S(=O)(=O)NCCCCCCOP(=O)(O)O)c3cccc1c23 | Active | 0.00933 | Active |  |
| O=C1Nc2ccc(S(=O)(=O)NCCCCC(F)(F)P(=O)(O)O)c3cccc1c23 |  |  |  | Active |
| O=C1Nc2ccc(S(=O)(=O)NCCCCOP(=O)(O)O)c3cccc1c23 |  | 0.00483 |  | Active |
| O=C1Nc2ccc(S(=O)(=O)NCCCOP(=O)(O)O)c3cccc1c23 |  | 0.00467 |  | Active |
| O=C1Nc2ccc(S(=O)(=O)NCCOP(=O)(O)O)c3cccc1c23 |  | 0.005 |  |  |
